The source made the active and inactive calls. The rule behind the calls is not given here.
Key:
Adenosine receptor A2a [1] = target: T1, Adenosine receptor A2a (Homo sapiens, UniProt P29274); assay: Binding affinity at human adenosine A2A receptor
Adenosine receptor A1 = target: T2, Adenosine receptor A1 (Homo sapiens, UniProt P30542); assay: Binding affinity at human adenosine A1 receptor
T2 sequence (P30542 whole entry): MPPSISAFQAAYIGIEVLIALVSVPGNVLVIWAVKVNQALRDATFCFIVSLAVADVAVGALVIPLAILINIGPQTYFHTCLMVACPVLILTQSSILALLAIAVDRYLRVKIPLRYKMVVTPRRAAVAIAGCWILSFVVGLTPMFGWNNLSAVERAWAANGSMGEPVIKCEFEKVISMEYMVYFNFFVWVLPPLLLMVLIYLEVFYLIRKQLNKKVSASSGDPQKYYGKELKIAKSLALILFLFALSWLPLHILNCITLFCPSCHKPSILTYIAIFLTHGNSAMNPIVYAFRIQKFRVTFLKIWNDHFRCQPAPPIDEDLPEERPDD

Adenosine receptor A2a [2] = target: T1, Adenosine receptor A2a; assay: Agonist activity at human recombinant adenosine A2A receptor expressed in CHO cells assessed as calcium mobilization by FLIPR assay; type: functional, cell-based
Mus musculus [3] = assay: Reversal of haloperidol-induced hypolocomotion in mouse at 30 mg/kg, ip; type: functional, organism-based; design: dose 30 mg/kg
How it was run: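 Haloperidol-induced hypolocomotion model in mice. Test compound was given intraperitoneally at 30 mg kg-1, and reversal of the reduced locomotion was assessed.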

Adenosine receptor A2b = target: T3, Adenosine receptor A2b (Homo sapiens, UniProt P29275); assay: Binding affinity at human adenosine A2B receptor
T3 sequence (P29275 whole entry): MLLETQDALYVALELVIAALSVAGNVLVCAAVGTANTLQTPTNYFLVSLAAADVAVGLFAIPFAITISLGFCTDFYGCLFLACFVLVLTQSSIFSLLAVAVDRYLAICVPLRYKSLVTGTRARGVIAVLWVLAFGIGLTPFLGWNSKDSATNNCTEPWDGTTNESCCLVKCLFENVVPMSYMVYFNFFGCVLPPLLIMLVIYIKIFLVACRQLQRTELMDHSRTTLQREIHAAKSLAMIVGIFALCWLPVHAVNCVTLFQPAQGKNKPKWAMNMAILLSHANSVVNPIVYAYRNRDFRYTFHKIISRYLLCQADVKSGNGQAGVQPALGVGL

Adenosine receptor A3 = target: T4, Adenosine receptor A3 (Homo sapiens, UniProt P0DMS8); assay: Binding affinity at human adenosine A3 receptor
T4 sequence (P0DMS8 whole entry): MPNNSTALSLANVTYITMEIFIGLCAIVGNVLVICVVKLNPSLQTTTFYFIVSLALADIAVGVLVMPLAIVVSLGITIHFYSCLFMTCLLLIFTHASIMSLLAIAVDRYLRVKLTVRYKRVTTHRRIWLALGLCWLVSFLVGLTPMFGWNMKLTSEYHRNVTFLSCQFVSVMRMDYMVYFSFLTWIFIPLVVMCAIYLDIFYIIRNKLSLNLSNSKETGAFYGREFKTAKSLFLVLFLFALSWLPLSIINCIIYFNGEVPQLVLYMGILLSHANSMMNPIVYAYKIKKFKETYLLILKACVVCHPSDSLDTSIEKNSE

Mus musculus [4] = assay: Reversal of haloperidol-induced hypolocomotion in mouse at 10 mg/kg, sc; type: functional, organism-based; design: dose 10 mg/kg

T1 sequence (P29274 whole entry): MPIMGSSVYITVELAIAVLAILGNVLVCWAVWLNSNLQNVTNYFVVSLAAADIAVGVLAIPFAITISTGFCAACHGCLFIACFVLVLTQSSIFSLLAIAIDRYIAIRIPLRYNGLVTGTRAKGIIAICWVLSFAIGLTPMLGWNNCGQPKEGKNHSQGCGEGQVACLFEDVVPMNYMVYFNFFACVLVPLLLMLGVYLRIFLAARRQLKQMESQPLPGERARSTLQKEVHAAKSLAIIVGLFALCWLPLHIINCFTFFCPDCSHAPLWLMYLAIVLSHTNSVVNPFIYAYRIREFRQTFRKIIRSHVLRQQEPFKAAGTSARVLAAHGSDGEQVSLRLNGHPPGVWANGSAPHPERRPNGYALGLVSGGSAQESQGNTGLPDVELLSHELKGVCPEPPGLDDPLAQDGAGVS

SMILES	Ki (Adenosine receptor A2a [1])	Ki (Adenosine receptor A1)	EC50 (Adenosine receptor A2a [2])	Ki (Adenosine receptor A2b)	Ki (Adenosine receptor A3)	Activity (Mus musculus [3])	Activity (Mus musculus [4])
OCCNc1nc(-c2ccco2)c2sccc2n1	203 nM	868 nM	> 10000 nM	–	–	inactive	–
CN(C)c1nc(-c2ccoc2)c2sccc2n1	748 nM	3470 nM	> 10000 nM	–	–	–	–
CN(C)c1nc(-c2cn[nH]c2)c2sccc2n1	3080 nM	5510 nM	> 10000 nM	–	–	–	–
CN(C)c1nc(-c2cc3ccccc3s2)c2sccc2n1	1330 nM	1260 nM	> 10000 nM	–	–	–	–
OCCNc1nc(-c2nccs2)c2sccc2n1	18 nM	57 nM	> 10000 nM	–	–	Active	–
OC[C@@H]1CCCN1c1nc(-c2nccs2)c2sccc2n1	–	14 nM	–	2480 nM	456 nM	Active	–
CCNc1nc(-c2ccco2)c2sccc2n1	58 nM	375 nM	> 10000 nM	–	–	Active	–
CN(C)c1nc(-c2nccn2C)c2sccc2n1	14 nM	1100 nM	> 10000 nM	–	–	inactive	–
CCc1nc(-c2ccoc2)c2sccc2n1	681 nM	10000 nM	> 10000 nM	–	–	–	–
OCCNc1nc(-c2cccs2)c2sccc2n1	172 nM	401 nM	> 10000 nM	–	–	Active	–
Nc1nc(-c2nccs2)c2sccc2n1	–	675 nM	> 10000 nM	–	–	Active	–
CN(C)c1nc(-c2cccs2)c2sccc2n1	55 nM	1960 nM	> 10000 nM	–	–	inactive	–
CCc1nc(-c2cccs2)c2sccc2n1	69 nM	1470 nM	> 10000 nM	–	–	inactive	–
Clc1nc(-c2cccs2)c2sccc2n1	391 nM	2040 nM	> 10000 nM	–	–	inactive	–
Cc1cnc(-c2nc(N(C)C)nc3ccsc23)s1	5.7 nM	908 nM	> 10000 nM	–	–	inactive	–
CN(C)c1nc(-c2ccccn2)c2sccc2n1	26 nM	1590 nM	> 10000 nM	–	–	–	–
CCc1nc(-c2ccco2)c2sccc2n1	30 nM	3210 nM	> 10000 nM	–	–	–	–
CN(C)c1nc(-c2ccco2)c2sccc2n1	60 nM	2200 nM	> 10000 nM	–	–	Active	–
CC(C)(C)c1nc(-c2nccs2)c2sccc2n1	3.1 nM	240 nM	> 10000 nM	–	–	inactive	–
COc1nc(-c2cccs2)c2sccc2n1	444 nM	1590 nM	> 10000 nM	–	–	inactive	–

More lines, main results first:

Ki (Adenosine receptor A2a [1])	Ki (Adenosine receptor A1)	EC50 (Adenosine receptor A2a [2])	Ki (Adenosine receptor A2b)	Ki (Adenosine receptor A3)	SMILES	Activity (Mus musculus [3])	Activity (Mus musculus [4])
154 nM	813 nM	> 10000 nM	–	–	CCNc1nc(-c2cccs2)c2sccc2n1	inactive	–
–	259 nM	–	910 nM	945 nM	c1csc(-c2nc(C3CC3)nc3ccsc23)n1	Active	Active
2.1 nM	413 nM	> 10000 nM	–	–	CCc1nc(-c2nc(C)cs2)c2sccc2n1	Active	–
–	303 nM	–	–	–	Cc1csc(-c2nc(N(C)C)nc3ccsc23)n1	Active	–
–	250 nM	–	–	–	OC[C@H]1CCCN1c1nc(-c2nccs2)c2sccc2n1	Active	–
779 nM	4940 nM	> 10000 nM	–	–	CCc1nc(-n2nccn2)c2sccc2n1	–	–
–	–	> 10000 nM	–	–	Nc1nc(-c2ccco2)c2sccc2n1	Active	–
–	1270 nM	–	–	–	CCc1nc(-c2cccc(C)n2)c2sccc2n1	inactive	–
142 nM	5530 nM	> 10000 nM	–	–	CCc1nc(-c2ncc[nH]2)c2sccc2n1	Active	–
19 nM	1260 nM	> 10000 nM	–	–	Cc1ccc(-c2nc(N(C)C)nc3ccsc23)nc1	inactive	–
81 nM	990 nM	> 10000 nM	–	–	CN(C)c1nc(-c2cnccn2)c2sccc2n1	inactive	–
20 nM	615 nM	> 10000 nM	–	–	Clc1nc(-c2nccs2)c2sccc2n1	–	–
2.3 nM	366 nM	> 10000 nM	1560 nM	1760 nM	CN(C)c1nc(-c2nccs2)c2sccc2n1	Active	–
1.6 nM	388 nM	> 10000 nM	721 nM	1810 nM	CCc1nc(-c2nccs2)c2sccc2n1	Active	–
6.6 nM	254 nM	> 10000 nM	–	–	Cc1nc(-c2nc(N(C)C)nc3ccsc23)sc1C	inactive	–
1.4 nM	208 nM	> 10000 nM	865 nM	476 nM	CC(C)c1nc(-c2nccs2)c2sccc2n1	Active	–
299 nM	5770 nM	> 10000 nM	–	–	CN(C)c1nc(-c2ncc[nH]2)c2sccc2n1	Active	–
40 nM	568 nM	> 10000 nM	–	–	CNc1nc(-c2ccco2)c2sccc2n1	Active	–
13 nM	917 nM	> 10000 nM	–	–	CCc1nc(-c2ccccn2)c2sccc2n1	Active	–
